Published values of several laboratories.
Protocols differ between the studies behind these lines.
Target: Serine/threonine-protein kinase TAO3 (TAOK3, Homo sapiens, UniProt Q9H2K8)
Residues used in one study (Q9H2K8 1-898): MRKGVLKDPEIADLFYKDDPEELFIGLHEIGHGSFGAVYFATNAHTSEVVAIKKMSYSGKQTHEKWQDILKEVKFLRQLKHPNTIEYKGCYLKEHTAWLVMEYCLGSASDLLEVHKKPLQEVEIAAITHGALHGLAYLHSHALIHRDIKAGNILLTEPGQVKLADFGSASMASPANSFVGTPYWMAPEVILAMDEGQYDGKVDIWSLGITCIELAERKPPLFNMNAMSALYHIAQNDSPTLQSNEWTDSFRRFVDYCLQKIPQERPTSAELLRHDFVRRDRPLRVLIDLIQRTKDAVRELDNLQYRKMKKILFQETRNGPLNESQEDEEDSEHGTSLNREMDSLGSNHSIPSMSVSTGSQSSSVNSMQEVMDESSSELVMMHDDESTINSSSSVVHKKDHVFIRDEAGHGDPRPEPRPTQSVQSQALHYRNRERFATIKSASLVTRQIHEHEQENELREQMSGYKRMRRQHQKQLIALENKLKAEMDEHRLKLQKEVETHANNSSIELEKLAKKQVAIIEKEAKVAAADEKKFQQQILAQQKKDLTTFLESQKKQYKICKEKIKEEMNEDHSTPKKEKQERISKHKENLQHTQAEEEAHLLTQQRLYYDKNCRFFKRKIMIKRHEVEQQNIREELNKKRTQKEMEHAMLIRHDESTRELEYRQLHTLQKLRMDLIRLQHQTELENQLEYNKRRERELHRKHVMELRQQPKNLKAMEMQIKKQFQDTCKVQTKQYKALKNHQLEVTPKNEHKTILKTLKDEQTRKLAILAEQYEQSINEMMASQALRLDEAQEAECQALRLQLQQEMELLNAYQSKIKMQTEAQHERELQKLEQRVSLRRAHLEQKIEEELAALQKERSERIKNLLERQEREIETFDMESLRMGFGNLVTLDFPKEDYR

N[C@H]1CCN(c2nccc(-c3cnn4ncccc34)n2)C1 has a remaining binding of 100% (binding; 1 µM).
With c1ccc(N2CCN(Cc3nc4ccccc4[nH]3)CC2)nc1 the remaining binding was 86% (binding, competition with immobilised ligand; 1 µM).
O=C(c1ccc(Nc2ncc(Cl)c(-c3cc4ccccc4s3)n2)cc1)N1CCC(N2CCCC2)CC1 has a remaining binding of 68% (binding, competition with immobilised ligand; 1 µM).
With FC(F)(F)Oc1cccc(-c2cnc3ccc(-c4ccncc4)nn23)c1 the remaining binding was 72% (binding, competition with immobilised ligand; 5 µM).
CN(C)c1ncc(F)c(-c2cnn3ncccc23)n1 has a remaining binding of 78% (binding; 1 µM).
The remaining binding of CNC(=O)[C@@H]1CC[C@@H](n2c(-c3ccc4cnccc4c3)nc3ccc(C(=O)NCc4cccc(C(N)=O)c4)cc32)C1 is reported as 93% (binding, competition with immobilised ligand; 1 µM).
For CC1=C(C#N)[C@@H](c2ccc3[nH]nc(C)c3c2)C(C#N)=C(c2ccc(Cl)cc2)N1, the remaining binding was 100% (cell-free assay, competition with immobilised ligand; 1 µM).
With COc1cnc(Nc2cccc(S(N)(=O)=O)c2)nc1N1CCN(c2ccccc2)CC1 the remaining binding was 85% (binding, competition with immobilised ligand; 1 µM).
The remaining binding of Nc1cnc(N2CCc3cc(S(=O)(=O)Nc4c(F)cc(Cl)cc4F)cc(N4CCCC4=O)c32)nc1 is reported as 70% (cell-free assay, competition with immobilised ligand; 1 µM).
Nc1ncc2c(n1)-c1c([nH]c3ccc(C#CC4CC4)cc13)CCCC2 has a remaining binding of 89% (binding, competition with immobilised ligand; 1 µM).
C[C@H](c1ccnc(Nc2nc3ccc(-c4cc(N(C)C)ncn4)cc3[nH]2)c1)N1CCN(C(=O)CC(F)(F)F)CC1 has a remaining binding of 41% (cell-free assay, competition with immobilised ligand; 0.1 µM).
COc1ncc2cc3ccccc3nc2c1C#N has a remaining binding of 100% (cell-free assay, competition with immobilised ligand; 5 µM).
COc1ccnn2ncc(-c3ccnc(N(C)C)n3)c12 gave a remaining binding of 82% (binding; 1 µM).
O=C(c1ccc(Nc2nccc(-c3cc4ccccc4s3)n2)cc1)N1CCC(N2CCCC2)CC1 has a remaining binding of 100% (binding, competition with immobilised ligand; 1 µM).
The remaining binding of O=C1CCc2cc(Nc3cc(OC4CCOCC4)c([N+](=O)[O-])cc3Cl)ccc2N1 is reported as 81% (cell-free assay, competition with immobilised ligand; 1 µM).
With F[C@@H]1CCN(c2nccc(-c3cnn4ncccc34)n2)C1 the remaining binding was 55% (binding; 1 µM).
O=C(Nc1c[nH]nc1C(=O)NC1CCNCC1)c1cc(F)cc(F)c1 has a remaining binding of 70% (binding, competition with immobilised ligand; 1 µM).
C[C@H]1CCN(c2nccc(-c3cnn4ncccc34)n2)C1 gave a remaining binding of 86% (binding; 1 µM).
Cn1nc(C(F)(F)F)cc1-c1cnc(N2CCc3cc(S(=O)(=O)Nc4c(F)cc(Cl)cc4F)cc(N4CCCC4=O)c32)nc1 gave a remaining binding of 93% (cell-free assay, competition with immobilised ligand; 1 µM).
With c1cncc(-c2cccc(Nc3nccc(NC4CCCCC4)n3)c2)c1 the remaining binding was 98% (binding, competition with immobilised ligand; 10 µM).
For Cc1cnn2ncc(-c3ccnc(N(C)C)n3)c2c1, the remaining binding was 91% (binding; 1 µM).
For O=C(c1ccc(Nc2ncc(Cl)c(-c3ccc(Cl)s3)n2)cc1)N1CCC(N2CCCC2)CC1, the remaining binding was 49% (binding, competition with immobilised ligand; 1 µM).
